These results are taken from ChEMBL document CHEMBL4368871, “Flush with a flash: natural three-component antimicrobial combinations based on S-nitrosothiols, controlled superoxide formation and "domino" reactions leading to peroxynitrite” (Medchemcomm, 2018).

Series [1] deals with Saccharomyces cerevisiae. Nature of the series: Antimicrobial activity against Saccharomyces cerevisiae assessed as microbial growth at 250 to 1000 uM measured up to 24 hrs in presence of xanthine/xanthine oxidase. The class given is functional. A digest of the protocol:
(§1)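 Xanthine (400 μM) and xanthine oxidase (50 mU mL–1) were combined with the S-nitrosothiol at 250, 500 and 1000 μM. Growth was read as optical density at 570 nm at 0 h and after 24 h at 37 °C. Controls were medium plus organism (negative) and penicillin/streptomycin/amphotericin B (positive). Runs were in triplicate on three occasions (n = 9), analysed by one-way ANOVA.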

Series [2] in a line: Induction of peroxynitrite anion generation assessed as peroxynitrite anion level in presence of xanthine/xanthine oxidase by DHR-123 indicator based spectrofluorometric method. The class given is functional. In short, it runs like this:
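Peroxynitrite was generated by the S-nitrosothiol with xanthine (400 μM) and xanthine oxidase (50 mU mL–1), the reaction being started by adding substrate or enzyme. It was quantified spectrofluorometrically by dihydrorhodamine 123 oxidation to rhodamine 123, with excitation at 485 nm and emission at 530 nm.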

Series [3] is described as follows: Induction of peroxynitrite anion generation assessed as peroxynitrite anion level in presence of riboflavin by DHR-123 indicator based spectrofluorometric method. The class given is functional. A digest of the protocol:
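Peroxynitrite was generated by the S-nitrosothiol with riboflavin (250, 500, 1000 μM) illuminated by a standard lamp (0.6 Lumen, 310 K), followed over 2–24 h. It was detected by oxidation of dihydrorhodamine 123 to fluorescent rhodamine 123, with excitation at 485 nm and emission at 530 nm.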

The subject of series [4] is Steinernema feltiae. The experiment in a line: Nematocidal activity against Steinernema feltiae at 250 to 1000 uM measured under dark condition up to 24 hrs. The class given is functional, organism-based. In short, it runs like this:
(§2)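 S. feltiae nematodes were exposed to riboflavin (500 or 1000 μM) with the S-nitrosothiol, incubated 24 h at 37 °C without light. Controls were medium plus nematodes (negative), penicillin/streptomycin/amphotericin B (positive), and 1000 μM riboflavin or RSNO alone. Triplicates on three occasions (n = 9).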

In series [5] the test system is Candida tropicalis. Nature of the series: Antimicrobial activity against Candida tropicalis assessed as reduction in microbial growth at 250 to 1000 uM measured up to 24 hrs in presence of xanthine/xanthine oxidase. The class given is functional, organism-based. In short, it runs like this: as §1
The test system of series [6] is Steinernema feltiae. Nature of the series: Nematocidal activity against Steinernema feltiae assessed as nematode viability at 250 to 1000 uM measured up to 24 hrs in presence of xanthine oxidase. The class given is functional.
Series [7] concerns Escherichia coli. Nature of the series: Antimicrobial activity against Escherichia coli assessed as microbial growth at 250 to 1000 uM measured up to 24 hrs in presence of riboflavin under day light exposure relative to control. The class given is functional. A digest of the protocol: (§3)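 E. coli was exposed to riboflavin (250, 500, 1000 μM) plus the S-nitrosothiol at 250, 500 or 1000 μM. Incubation was 24 h at 37 °C under a daylight LED (0.6 Lumen). Growth was read as OD at 570 nm at 0 h and 24 h. Controls were medium plus organism, antibiotic/antifungal mix, and riboflavin or RSNO alone. Triplicates on three occasions (n = 9), one-way ANOVA.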

Series [8] concerns Steinernema feltiae. Nature of the series: Nematocidal activity against Steinernema feltiae at 250 to 1000 uM in presence of riboflavin measured under dark condition up to 24 hrs. The class given is functional, organism-based. A digest of the protocol: as §2
Series [9] concerns Escherichia coli. The experiment in a line: Dark toxicity against Escherichia coli at 250 to 1000 uM measured under dark condition up to 24 hrs. The class given is organism-based. To be noted: in vivo. A digest of the protocol:
(§4)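 E. coli was treated with the riboflavin (250, 500, 1000 μM) plus RSNO (250–1000 μM) system and incubated 24 h at 37 °C in the dark. Growth was read as OD at 570 nm at 0 and 24 h. Medium-only and antibiotic-mix controls were included, plus riboflavin and RSNO dilution controls. Triplicates on three occasions (n = 9).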

The test system of series [10] is Steinernema feltiae. The experiment in a line: Nematocidal activity against Steinernema feltiae assessed as nematode viability at 250 to 1000 uM measured up to 24 hrs in presence of xanthine/xanthine oxidase. The class given is functional.
In series [11] the test system is Bacillus cereus. The experiment in a line: Antimicrobial activity against Bacillus cereus assessed as microbial growth at 250 to 1000 uM measured up to 24 hrs in presence of xanthine/xanthine oxidase. The class given is functional. A digest of the protocol: as §1
Series [12] relates to Escherichia coli. Nature of the series: Dark toxicity against Escherichia coli at 250 to 1000 uM in presence of riboflavin measured up to 24 hrs. To be noted: in vivo. The class given is organism-based. A digest of the protocol: as §4
For series [13], the system named is Escherichia coli. Nature of the series: Antimicrobial activity against Escherichia coli assessed as reduction in microbial growth measured up to 24 hrs in presence of riboflavin under day light exposure. The class given is functional, organism-based. A digest of the protocol:
as §3

Each structure is given as a SMILES string. Calls of active or inactive are those of the source. No cut-off for these calls is given here.

Turning to `N[C@@H](CCC(=O)N[C@@H](CSN=O)C(=O)NCC(=O)O)C(=O)O` [S-NITROSOGLUTATHIONE], the Activity in series [1] is 9%; in series [2] it was 17.1 µM; in series [3] it was 18.9 µM; in series [6] it was 50%; in [7], 20%; in series [9], “Non-Toxic”. Also, the Activity is <10% in series [10], 6% in series [11], “Non-Toxic” in series [12] and “Dose-dependent effect” in series [13]. The result in [4], in series [5] and in series [8] was inactive.

For the molecule `CC(=O)N[C@@H](C(=O)O)C(C)(C)SN=O`, the outcome in [1] and in series [11] was Active. For the same molecule, the Activity in [2] is 15.4 µM; in series [3] it was 20.4 µM; in [6], 50%; in [10] it was <10%; in series [13], “Dose-dependent effect”. In addition, the result in series [5] was inactive.
